Bioassay records deposited in PubChem BioAssay by Sanford-Burnham Center for Chemical Genomics.
SUMO1-SIM PPI: SUMO1-SIM interaction modulation; inhibition, % at 20 µM; SUMO1 binding to a labelled peptide, TR-FRET, 1 h; AID 602429; 0.33% of 360,000 active; in the data active means inhibition above about 37%
Rpn11 block: inhibitors of human proteasome Rpn11 | O00487 | human 26S proteasome, Ub4-pepOG fluorescence polarization; 20S core pre-blocked with epoxomicin | inhibition, % at 20 µM | 0.59% of 360,000 active | AID 588493;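 active means inhibition at 20 µM, scaled to each plate's controls, above about 33%, limit read from the data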
Target sequence (O00487 whole entry, looked up): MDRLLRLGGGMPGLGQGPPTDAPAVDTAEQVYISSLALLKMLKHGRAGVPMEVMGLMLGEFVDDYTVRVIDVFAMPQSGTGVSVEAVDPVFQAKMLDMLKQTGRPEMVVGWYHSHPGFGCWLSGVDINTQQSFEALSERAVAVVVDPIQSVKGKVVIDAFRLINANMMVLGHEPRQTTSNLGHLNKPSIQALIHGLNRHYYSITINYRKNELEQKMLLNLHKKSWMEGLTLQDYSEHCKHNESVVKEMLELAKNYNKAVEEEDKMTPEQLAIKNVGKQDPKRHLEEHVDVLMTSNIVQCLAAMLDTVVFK
DNMT1 block: DNMT1 (human) enzyme inhibition | AID 588458 | DNMT1 molecular beacon, Hinp1I cleavage, fluorescence | 0.83% of 360,000 active | inhibition (reported as % activation of signal), % at 10 µM | P26358; in the data active means inhibition above about 50%
STEP block: STEP (human) phosphatase inhibition; AID 588621; inhibition, % at 20 µM; P54829; 0.25% of 360,000 active; recombinant STEP, OMFP fluorogenic substrate, fluorescence;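 active means inhibition at 20 µM, scaled per plate between control wells, above about 37%, limit read from the data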;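 further: 0% = DMSO with enzyme and substrate and 100% = substrate only without enzyme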
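Also added – OMFP at 25 µM · Test system – STEP tyrosine phosphatase · Technique – FITC-channel fluorescence of OMFP product · Schedule – 20 min at room temperature, dark · Evaluation – control-normalized % inhibition with plate pattern correction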
LMPTP block: blocks human LMPTP phosphatase; P24666; recombinant LMPTP-A, OMFP fluorogenic substrate, fluorescence intensity; inhibition, % at 20 µM; 0.22% of 360,000 active;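 active means compounds that cut the enzyme signal by at least half of the control window in the single-dose screen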;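 further: plate controls were DMSO wells with enzyme plus substrate for no effect and substrate without enzyme for full effect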
Target sequence (P24666 whole entry, looked up): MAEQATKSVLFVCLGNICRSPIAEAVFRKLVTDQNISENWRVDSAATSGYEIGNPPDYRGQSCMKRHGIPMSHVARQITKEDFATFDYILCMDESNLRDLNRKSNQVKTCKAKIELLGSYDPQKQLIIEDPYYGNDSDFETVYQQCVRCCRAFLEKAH
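test system = LMPTP-A | amount = 0.625 nM LMPTP-A final | reagent = fluorogenic phosphatase substrate OMFP at 400 µM final | incubation = 50 min at room temperature | benchmarks = no-enzyme low control, uninhibited high control | medium = Bis-Tris pH 6.0, DTT, detergent | signal = fluorescence intensity of OMFP turnover product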
Scp-1 inhibitor: inhibitors of human Scp-1 phosphatase. Recombinant Scp1, phosphopeptide, malachite green phosphate absorbance. inhibition, % at 20 µM. 0.88% of 340,000 active. AID 493091;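 active means inhibition above about 50% at 20 µM, limit read from the data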;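 further: plate controls were DMSO wells with enzyme for no effect and wells lacking enzyme for full effect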
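Incubation: 45 min enzyme reaction at room temperature / System: truncated SCP-1 phosphatase (76-261aa) / Reagent: Phospho 17-mer peptide substrate / Buffer or medium: Acidic Tris acetate buffer with magnesium and detergent / Signal: absorbance at 630 nm / Doses: one concentration, 20 µM, with 1.0% DMSO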
Scp-1 conf: confirmation of human Scp-1 phosphatase inhibitors; shares compounds with Scp-1 inhibitor; recombinant SCP-1 catalytic domain, phosphate release, malachite green absorbance; inhibition, % at 20 µM; 61% of 2,500 active; AID 540281;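 further: plate controls were DMSO with enzyme for no effect and buffer wells lacking enzyme for full effect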
Scp-1 MG ctr: counter-screen for Scp-1 inhibitors: colorimetric interference; Colorimetric interference counterscreen, malachite green absorbance 630 nm; apparent inhibition (interference), % at 20 µM; AID 540313; 2,500 tested, under 10 active; shares compounds with Scp-1 inhibitor;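 further: compounds added after enzyme reaction finished so only phosphate colour detection is probed; plate controls were DMSO wells with completed Scp-1 reaction for no effect and substrate wells lacking enzyme for full effect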
Scp-1 Tm shift: Scp-1 (human) binding by thermal shift; 25% of 1,500 active; thermal shift relative to vanadate control, % at 40 µM; Recombinant SCP1, Sypro Orange thermal shift Tm; AID 540329; shares compounds with Scp-1 inhibitor;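 active means substances whose mean melting-temperature shift, as a percentage of the reference inhibitor's shift, reaches about 5.3%, limit read from the data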;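 further: 0% = Tm of DMSO wells and 100% = Tm with sodium orthovanadate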
* = called active by the depositor; x = no result shown. Most compounds without a hit are left out; they make up all but 2.3% or so of the library.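 How the source made its calls, unless noted: active means inhibition of at least 30% at 20 µM; inactive means the rest.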

SMILES	SUMO1-SIM PPI	Rpn11 block	DNMT1 block	STEP block	LMPTP block	Scp-1 inhibitor	Scp-1 conf	Scp-1 MG ctr	others
Cc1cccc(NC(=O)CN2C(=O)N/C(=C\c3ccccc3OCc3ccc(C(=O)O)cc3)C2=O)c1	-18	2	0	18	6	85*	74*	-18	Scp-1 Tm shift=-10
O=C(CSc1nnc2c(n1)[nH]c1ccc(F)cc12)NC1CC1	-10	-4	1	0	0	-1	x	x
COc1ccc(/C=C2\SC(=S)N(CCC(=O)Nc3ccc(O)cc3)C2=O)cc1	-1	-2	-15	0	13	-2	x	x
O=C(Nc1ccc2c(c1)C(=O)NC2=O)c1cccc(Cl)c1	3	1	28	22	3	54*	66*	-14	Scp-1 Tm shift=0
COc1ccc(C)cc1NC(=O)CCCN1C(=O)CN(C)C1=O	-1	3	-8	0	-2	-8	-14	-16
CCCCCCCCCC(=O)N[C@@H]1c2cc(OC)c(OC)cc2C[C@H]1OCc1ccccc1	2	-1	3	2	1	-4	x	x
O=C(O)C1C2C=CC(C2)C1C(=O)Nc1ccccc1Br (stereo unspecified)	26	-2	23	44*	2	69*	58*	-15	Scp-1 Tm shift=-26
CCc1ccccc1NC(=O)c1ccc2nc(N3CCOCC3)sc2c1	-2	5	-1	0	0	10	x	x
COC(=O)/C=C/c1ccccc1S(=O)(=O)N(Cc1ccccc1)Cc1ccco1	1	-5	24	2	1	73*	30	-26
CC1=NN(c2ccccc2)C(=O)/C1=C/C=C/C=C/N(C)C	-122	x	-1	17	33	-5	x	x
Cc1cc(=O)oc2cc(OCC(=O)N3c4ccccc4NC(=O)C3(C)C)ccc12	3	-11	24	-2	6	62*	42*	-22	Scp-1 Tm shift=-12
CCN(CC(=O)NC1CC1)S(=O)(=O)c1ccc(C)cc1	-1	-2	-1	-2	-5	0	x	x
CC(=O)Nc1cc2c(c(Cl)c1Cl)-c1ccccc1C2=O	37	4	17	6	23	80*	-15	-13
CCOc1ccc(S(=O)(=O)Nc2cccc(C(=O)NCC3CCCO3)c2)cc1 (stereo unspecified)	3	0	0	0	-1	-7	x	x
CC(C)N(Cc1cn[nH]c1-c1ccc(-c2ccccc2)cc1)Cc1nccn1C	0	2	-8	0	-1	-7	x	x
O=c1[nH]c(=O)n2c(c1-c1ccccc1)OC(CBr)C2 (stereo unspecified)	9	0	0	0	-2	x	x	x
COC(=O)c1c(NC(=O)Cc2cccs2)sc2c1CCCC2	7	-1	45	7	4	51*	73*	-12	Scp-1 Tm shift=0
COC(=O)C1=C(C)N(c2ccc(C)c(C)c2)/C(=C/c2ccco2)C1=O	-14	22	28	2	3	59*	20	-9
COc1cccc(-c2noc(CCCC(=O)Nc3ccc(C(N)=O)cc3)n2)c1	-2	-1	-1	-1	-1	-3	x	x
OC[C@H]1O[C@@H](c2nc(-c3ccc(CN4CCOCC4)cc3)no2)[C@H](O)[C@@H](O)[C@H]1O	2	-3	3	-1	-1	x	x	x
